Shown are actives, neighbours in structure and some others; about 2.3% of the full set was active somewhere.
TRPC6 act = mouse TRPC6 channel activation | Q61143 | 0.13% of 310,000 active | HEK293-TRPC6 membrane potential dye fluorescence; active compounds read high | B-score at 10 µM | AID 2550;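 active = B-score of the integrated fluorescence ratio above library mean plus 3 SD, and starting fluorescence ratio within library mean plus 5 SD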;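 note: higher score means more depolarization so channel activation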
Target sequence (Q61143 whole entry, looked up): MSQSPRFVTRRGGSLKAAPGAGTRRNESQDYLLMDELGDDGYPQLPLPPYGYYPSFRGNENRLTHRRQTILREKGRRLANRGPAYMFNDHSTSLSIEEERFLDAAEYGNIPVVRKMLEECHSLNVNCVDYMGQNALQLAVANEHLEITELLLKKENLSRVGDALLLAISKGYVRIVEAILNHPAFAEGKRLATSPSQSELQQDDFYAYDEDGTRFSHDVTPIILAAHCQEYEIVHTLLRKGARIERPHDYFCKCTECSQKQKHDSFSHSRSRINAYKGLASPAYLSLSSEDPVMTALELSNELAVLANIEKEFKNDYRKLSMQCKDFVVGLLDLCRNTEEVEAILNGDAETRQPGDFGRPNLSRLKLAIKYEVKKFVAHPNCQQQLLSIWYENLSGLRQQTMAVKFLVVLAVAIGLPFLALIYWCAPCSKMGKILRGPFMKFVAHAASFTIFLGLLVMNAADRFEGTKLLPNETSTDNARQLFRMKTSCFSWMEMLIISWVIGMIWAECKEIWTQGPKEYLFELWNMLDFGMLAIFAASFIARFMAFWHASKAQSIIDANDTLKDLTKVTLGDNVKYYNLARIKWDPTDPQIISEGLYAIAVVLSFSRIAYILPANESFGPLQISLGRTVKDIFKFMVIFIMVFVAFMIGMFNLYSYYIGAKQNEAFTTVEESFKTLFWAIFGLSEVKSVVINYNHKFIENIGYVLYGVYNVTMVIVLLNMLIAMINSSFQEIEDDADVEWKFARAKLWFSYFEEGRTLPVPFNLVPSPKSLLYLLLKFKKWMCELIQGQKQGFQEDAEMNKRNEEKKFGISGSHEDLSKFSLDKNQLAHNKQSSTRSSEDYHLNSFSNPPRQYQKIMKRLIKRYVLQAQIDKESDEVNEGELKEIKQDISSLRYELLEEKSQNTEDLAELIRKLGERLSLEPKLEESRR
TRPC4 PAM = TRPC4 (mouse) allosteric potentiation. Q9QUQ5. HEK293 TRPC4beta/mu-opioid, DAMGO EC20, Fluo-4 Ca2+ flux; active compounds read high. B-score at 10 µM. 0.42% of 310,000 active. AID 2227;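 active = B-score of calcium response area above 5 SD of library B-scores, with initial fluorescence ratio within 5 SD of library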;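 note: B-score of integrated fluorescence ratio over time as area under calcium response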
TRPC4 agonist = activators of mouse TRPC4 channel | Q9QUQ5 | HEK293 TRPC4beta/mu-opioid, Fluo4 calcium fluorescence; active compounds read high | B-score at 10 µM | 0.49% of 310,000 active;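 active = B-score above 5 SD of library B-scores, and initial fluorescence ratio not above library mean plus 5 SD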;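 note: positive B-score marks a calcium rise read as TRPC4 activation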
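System – HEK293 cells stably co-expressing mouse TRPC4beta and mu-opioid receptor · Signal – Fluo4 calcium-sensitive dye fluorescence, kinetic, 1 Hz baseline · Benchmarks – buffer (low) and maximal DAMGO (high) · Read-out – B score of integrated fluorescence ratio per well · Incubation – dye loading 45 min room temperature, 110 s kinetic read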
TRPC4 block = TRPC4 (mouse) channel inhibition; HEK293 TRPC4beta/mu-opioid, DAMGO-evoked Fluo4 calcium flux; active compounds read low; B-score at 10 µM; AID 2247; 0.39% of 300,000 active;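 active = B-score over 3 SD under the library average, no early fluorescence shift, positive overall ratio signal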
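Material: HEK293 cells with stable TRPC4beta plus mu-opioid receptor expression; probe or stimulus: DAMGO in two steps, submaximal then maximal; technique: Fluo4 calcium fluorescence by kinetic imaging, 5 s 1 Hz baseline; measure: integrated fluorescence ratio relative to baseline, converted to per-well B score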
TRPC6 inh = inhibitors of mouse TRPC6 channel | Q61143 | HEK293-TRPC6, membrane potential dye, ACh-evoked depolarization; active compounds read low | B-score at 10 µM | 1.1% of 310,000 active;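 active = B-score under library mean minus 3 SD, initial fluorescence not abnormally high, positive integrated signal ratio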;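 note: B-score derived from integrated fluorescence ratio over the kinetic read; more negative B-score means stronger inhibition of depolarization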
TRPC4 spec 2 = second check of whether TRPC6 inhibitors also affect mouse TRPC4 | HEK293 TRPC4/MOR, membrane potential dye fluorescence; channel activated by saturating DAMGO dose | shares compounds with TRPC6 inh | inhibition, % at 10 µM | 42% of 920 active;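 active = compounds whose fluorescence signal differed from control wells by over 3 SD, either direction, in both duplicate plates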
TRPC4 spec = tests whether TRPC6 inhibitors also affect mouse TRPC4; shares compounds with TRPC6 inh; HEK293 TRPC4/mu-opioid, membrane potential fluorescence; activity change, negative = inhibition, % at 10 µM; 61% of 920 active; AID 2777;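 active = rise or fall in signal beyond 3 SD of buffer-only wells in both replicate plates, either sign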;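 note: integrated kinetic ratio of fluorescence range over baseline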
HEK293 MPD ctr 2-1 = parental HEK293 nonspecific activity of TRPC6 inhibitors, second screen. shares compounds with TRPC6 inh. parental HEK293 membrane potential dye fluorescence; maximal acetylcholine challenge after compound addition. signal change vs control, % at 10 µM. 31% of 920 active;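 active = membrane potential signal moving either way by over 3 SD of the maximum-effect control, in both duplicate plates, meaning non-specific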
HEK293 MPD ctr-1 = parental HEK293 nonspecific activity of TRPC6 inhibitors; shares compounds with TRPC6 inh; parental HEK293 membrane potential dye fluorescence; membrane potential signal change, % at 10 µM; 60% of 920 active;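 active = membrane potential signal shifting up or down by more than 3 SD of buffer-only wells, on both duplicate plates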
HEK293 MPD ctr-2 = counter-screen for TRPC6 modulators: effect in parental HEK293 cells; shares compounds with TRPC6 inh; 51% of 2,400 active; membrane potential dye fluorescence; membrane potential signal change, % at 10 µM;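 active = membrane potential signal moves up or down beyond 5 SD from buffer-only wells, on both duplicate plates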
HEK293 MPD ctr 2-2 = second counter-screen for TRPC6 modulators: effect in parental HEK293 cells. shares compounds with TRPC6 inh. membrane potential dye fluorescence; after compound, maximal acetylcholine stimulation. inhibition, % at 10 µM. 14% of 2,400 active;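 active = membrane potential signal drops by more than 5 SD from the mean control signal, in both duplicate plates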;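 note: plate controls were acetylcholine ECmax control wells for no effect and buffer only wells for full effect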
TRPC4 ctr mod = tests whether TRPC6 modulators also affect mouse TRPC4; percent change from control (negative = decrease, positive = increase), % at 10 µM; AID 488927; 69% of 2,400 active; HEK293 TRPC4/mu-opioid, membrane potential fluorescence; shares compounds with TRPC6 inh;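 active = membrane potential signal moved up or down beyond 5 SD of buffer control wells, in both duplicate plates, actives on both sides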;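 note: plate controls were assay buffer wells for no effect and DAMGO maximal-effect wells for full effect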
TRPC4/MOR inh 2 = mouse TRPC4 off-target activity of TRPC6 modulators, second screen; shares compounds with TRPC6 inh; AID 488928; HEK293 TRPC4/mu-opioid, membrane potential dye fluorescence; stimulated with maximal-effect DAMGO; 55% of 2,400 active; inhibition, % at 10 µM;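 active = drop in membrane potential signal beyond 5 SD of the control wells in both duplicate plates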;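 note: TRPC4 counter screen for TRPC6 hits run under conditions tuned for TRPC6 not TRPC4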
TRPC6 inh conf = confirmation of mouse TRPC6 inhibitors; shares compounds with TRPC6 inh; 43% of 3,300 active; HEK293-TRPC6, membrane potential dye, ACh-evoked depolarization; inhibition, % at 10 µM; AID 488960;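 active = fluorescence ratio falls more than 5 SD below the full-stimulation control mean, in both duplicate runs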;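 note: integrated fluorescence ratio of peak minus minimum over baseline after agonist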
TRPC6 act conf = mouse TRPC6 activator confirmation. HEK293-TRPC6 membrane potential dye fluorescence, FDSS. activation, % at 10 µM. 11% of 2,800 active. shares compounds with TRPC6 inh;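 active = ratio signal rise beyond 5 SD above unstimulated control wells' mean, seen in both duplicate runs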;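 note: plate controls were buffer EC0 wells for no effect and acetylcholine ECmax response for full effect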
* = called active by the depositor; i = inactive; . = no result shown.

SMILES | TRPC6 act | TRPC4 PAM | TRPC4 agonist | TRPC4 block | TRPC6 inh | HEK293 MPD ctr-2 | HEK293 MPD ctr 2-2 | TRPC4 ctr mod | TRPC4/MOR inh 2 | TRPC6 inh conf | TRPC6 act conf | others
Cc1ccc(C)c2nc3sc(C(=O)N4CCOCC4)c(N)c3cc12 | 33* | i | 74* | i | -8.7* | 898%* | i | 128%* | i | i | 78%*
COc1ccc(-c2nc(NCCCN(C)C)c3ccccc3n2)cc1 | i | i | i | i | -6.7* | . | . | . | . | 85%* | i | TRPC4 spec 2=55%*;TRPC4 spec=-32%*;HEK293 MPD ctr 2-1=i;HEK293 MPD ctr-1=-387%*
CN(Cc1ccccc1)S(=O)(=O)c1csc(C(N)=O)c1 | i | i | i | i | i | . | . | . | . | . | .
CCOC(=O)N1CCN(C(=O)C(=O)Nc2sc3c(c2C(=O)O)CC(C)(C)OC3)CC1 | i | i | i | i | i | . | . | . | . | . | .
CCOc1ccc(/C=C/c2nc(C#N)c(NCCCN(C)C)o2)cc1 | i | i | i | i | -5.5* | i | i | i | 56%* | 38%* | i
Cc1ccc(NC(=O)CCCCCN2C(=O)[C@@H]3Cc4ccccc4CN3C2=O)cc1 | i | i | i | i | i | . | . | . | . | . | .
COCc1ccc(CN2CCCC(CCC(=O)NCc3cccc(OC)c3)C2)o1 (stereo not given) | i | i | i | i | i | . | . | . | . | . | .
CN(C)CCCN1c2ccccc2Sc2ccc(C(F)(F)F)cc21 | i | i | i | i | -7.2* | . | . | . | . | i | i | TRPC4 spec 2=70%*;TRPC4 spec=1.5%*;HEK293 MPD ctr 2-1=i;HEK293 MPD ctr-1=i
CCC(CC)NCc1ccc2c(c1)c1ccccc1n2CC | i | i | i | i | i | . | . | . | . | . | .
O=c1cc(-c2ccccc2)[nH]n1-c1ccc([N+](=O)[O-])cc1 | i | i | i | i | -7.9* | . | . | . | . | 66%* | i | TRPC4 spec 2=i;TRPC4 spec=12%*;HEK293 MPD ctr 2-1=i;HEK293 MPD ctr-1=5.7%*
COc1cccc(Cl)c1NC(=O)N1CCN(c2cc(C)nc3ccccc23)CC1 | i | i | i | i | -9.7* | -146%* | i | -38%* | 74%* | 48%* | i
CN1CCN(c2ccc(S(=O)(=O)N3CCCCC3)cc2NC(=O)COc2ccc(F)cc2)CC1 | i | 10* | i | i | -5.9* | i | i | 10%* | 74%* | i | i
CC(C)(C)NC(=O)CN(C(=O)CNS(=O)(=O)c1ccc(Cl)cc1)c1ccc2c(c1)OCCO2 | i | i | i | i | i | . | . | . | . | . | .
O=C(Nc1cccc([N+](=O)[O-])c1)N1CCCCCC1 | i | i | i | i | i | . | . | . | . | . | .
Cc1cc(Nc2ccc3c(c2)OCCO3)c2cc(Cl)ccc2n1 | i | i | i | i | -5.1* | -83%* | i | -16%* | 44%* | i | i
CCS(=O)(=O)N1CCC(C(=O)Oc2ccc(C)c(C)c2)CC1 | i | i | i | i | i | . | . | . | . | . | .
CCCN(CC(=O)Nc1ccc(C(N)=O)cc1)CC(=O)Nc1ccc(F)c(F)c1F | i | i | i | i | i | . | . | . | . | . | .
Cc1ccc(Cn2c(=N)c(C(=O)NCCN3CCOCC3)cc3c(=O)n4ccccc4nc32)cc1 | i | 19* | i | i | -6.6* | -70%* | 98%* | -14%* | 47%* | 40%* | i
CCOc1ccc(-n2nc3c(Cl)nnc(C)c3c2C)cc1 | i | i | i | i | -6.7* | i | i | i | i | i | i
COC(c1ccccc1)c1nnc(CCC(=O)N(C)Cc2cccc(-n3cccn3)c2)o1 (stereo not given) | 16* | i | i | i | i | i | i | 8.5%* | i | i | i
CCOc1ccccc1N1CCN(CC(=O)NC(C)c2ccccc2)CC1 (stereo not given) | i | i | i | i | i | . | . | . | . | . | .
CCCCN(CC)CCCNC(=O)c1cc2c(=O)n(CC)c3ccccc3c2s1 | i | i | i | i | i | . | . | . | . | . | .
Cc1ccnc(NC(=O)c2ccc3c(c2)S(=O)(=O)c2ccccc2C3=O)c1 | i | i | i | i | i | . | . | . | . | . | .
N/C(=N\OC(=O)C1CCCCC1)c1ccc(Cl)cc1 | i | i | i | i | i | . | . | . | . | . | .
Oc1ccc(-c2[nH]ncc2-c2ccc(Br)cc2)c(O)c1 | i | i | i | i | -5.3* | -72%* | i | -16%* | 68%* | 50%* | i
CC(=O)NS(=O)(=O)c1ccc(NC(=O)c2cc3c(=O)n4ccccc4nc3s2)cc1 | i | i | i | i | -7.9* | . | . | . | . | i | i | TRPC4 spec 2=74%*;TRPC4 spec=-35%*;HEK293 MPD ctr 2-1=30%*;HEK293 MPD ctr-1=-653%*
Cc1ccc2nc(C)cc(Nc3ccc4c(c3)OCCO4)c2c1 | i | i | i | -8* | -6.3* | -72%* | i | i | 67%* | 64%* | i
COC(=O)c1ccc(CN2CCCC(CCC(=O)NCc3ccc(C)o3)C2)cc1 (stereo not given) | i | i | i | i | -7.9* | . | . | . | . | 56%* | i | TRPC4 spec 2=i;TRPC4 spec=0.0%*;HEK293 MPD ctr 2-1=i;HEK293 MPD ctr-1=3.2%*
COc1ccc(Cl)cc1NC(=O)CNC(c1ccccc1)c1ccccc1 | i | i | i | i | i | . | . | . | . | . | .

Source: PubChem BioAssay (Johns Hopkins Ion Channel Center)
